From PubChem BioAssay
Runt-CBFb FRET = Runt domain-CBFb interaction inhibition | Cerulean-Runt/Venus-CBFb FRET ratio 530/480, 1 h | inhibition, % at 20 µM | 0.46% of 220,000 active;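 active means inhibition over about 50% at 20 µM in the single-dose screen, limit read from the data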
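Reagent – Venus-CBFb binding partner, 100 nM · Assay system – Cerulean-tagged RUNX1 Runt domain (FRET donor) fusion protein · Input – 100 nM per protein · Incubation – two 1 h room-temperature incubations shielded from light · Measured by – FRET fluorescence · Medium – Tris buffer pH 7.5 with salts and BSA · Benchmarks – unlabeled CBFb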
TbHK1 inh = blocks Trypanosoma brucei hexokinase 1 activity | inhibition, % at 10 µM | AID 1430 | recombinant TbHK1, G6PDH-coupled NADH A340 | 0.11% of 220,000 active;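 active means inhibition of 50% or more in the single-dose primary screen; inactive means inhibition below 50%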
RanGTP-Impb inh = inhibitors of RanGTP-importin-beta interaction, primary screen, biochemical, FRET, CFP-Ran, YFP-importin-beta, homogeneous | cell-free CFP-Ran/YFP-importin-beta FRET ratio | inhibition, % (test concentration not listed) | 1.1% of 300,000 active;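 active means more than half of the replicate wells show a fall in the fluorescence ratio signal beyond about 16%, limit read from the data, passing the limit was not always enough; inconclusive means exactly half of the replicate wells pass the set limit; inactive means fewer than half of replicates pass the limit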
14-3-3 Bad inh = disrupts binding of bovine 14-3-3 zeta to phospho-Bad peptide | P63103 | 0.71% of 220,000 active | TR-FRET 14-3-3zeta/Dy647-pBad peptide displacement, 1 h | inhibition, % at 21.7 µM;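 active means inhibition above about 70%, limit read from the data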
Hck Nef HTS = inhibitors of human Hck kinase activated by Nef; AID 463187; Recombinant Hck-YEEI plus Nef, Z-Lyte FRET kinase assay; inhibition, % at 20 µM; P08631; 0.68% of 220,000 active;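 active means Hck-Nef kinase inhibition above about 50%, limit read from the data; inactive means inhibition below that limit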
Target sequence (P08631 whole entry, looked up): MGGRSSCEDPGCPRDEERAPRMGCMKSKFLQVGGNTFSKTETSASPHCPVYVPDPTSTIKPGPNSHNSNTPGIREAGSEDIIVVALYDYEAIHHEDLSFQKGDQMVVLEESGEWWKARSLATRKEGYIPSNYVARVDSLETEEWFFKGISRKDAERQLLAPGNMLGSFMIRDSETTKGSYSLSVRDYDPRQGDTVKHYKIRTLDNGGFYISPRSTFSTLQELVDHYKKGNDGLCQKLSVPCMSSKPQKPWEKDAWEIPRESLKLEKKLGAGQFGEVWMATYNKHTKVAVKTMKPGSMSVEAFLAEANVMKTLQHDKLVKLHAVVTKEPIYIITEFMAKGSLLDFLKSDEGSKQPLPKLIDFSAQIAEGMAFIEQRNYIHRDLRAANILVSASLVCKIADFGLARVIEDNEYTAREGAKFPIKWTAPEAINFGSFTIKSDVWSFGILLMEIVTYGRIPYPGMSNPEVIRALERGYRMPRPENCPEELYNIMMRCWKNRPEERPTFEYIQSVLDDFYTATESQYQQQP
Runt-SMMHC FRET = inhibitors of human RUNX1 Runt domain binding to CBFb-SMMHC. Cerulean-Runt/Venus-CBFb-SMMHC FRET ratio 530/480, 1 h. 0.74% of 220,000 active. inhibition, % at 20 µM. Q01196+Q13951;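 active means mean inhibition across duplicate retests at 20 µM reaching about 50%, limit read from the data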;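 further: inhibitors lower the FRET ratio by blocking Runt binding to CBFb-SMMHC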
Hits are given with their value; 0 = inactive; ? = inconclusive; - = no result given; [ ] = remark or other dose. Shown are actives, neighbours in structure and some others; about 2.2% of the full set was active somewhere.

SMILES	Runt-CBFb FRET	TbHK1 inh	RanGTP-Impb inh	14-3-3 Bad inh	Hck Nef HTS	Runt-SMMHC FRET
CCCCOc1ccc(C(=O)N2CCN(CC(=O)Nc3ccc(C)cc3)CC2)cc1OC	-	-	0	-	-	-
O=C(Cc1ccccc1)NCC(=O)OCC(=O)c1cccc([N+](=O)[O-])c1	0	0	0	0	0	0
N=c1c(C(=O)NCC2CCCO2)cc2c(=O)n3ccccc3nc2n1Cc1cccnc1 (stereo not given)	0	0	182.1	0	128.2	57.4
O=C(Nc1ccc(Cl)c(Cl)c1)Nc1nnc(-c2ccncc2)s1	0	0	-	74.4	56.3	0
CCN(CC)CCN(C(=O)c1ccc(Br)s1)c1nc2cc3c(cc2s1)OCCO3	0	0	0	0	0	0
CCN1C(=C(C#N)C#N)C=Cc2cc(C)ccc21	0	0	52	0	0	77
CCC(C)(C(=O)NC1CCCC1)N(C(=O)CNC(=O)c1ccccc1)c1c(C)n(C)n(-c2ccccc2)c1=O (stereo not given)	0	0	0	0	0	0
CC(C)CC(=O)N=C1SC2CS(=O)(=O)CC2N1Cc1ccccc1Cl (stereo not given)	0	0	0	0	0	0
N=c1c(C(=O)NCCN2CCOCC2)cc2c(=O)n3ccccc3nc2n1CCc1ccccc1	-	-	156	-	-	-
Cc1cc(NC(=O)CSc2nc(-c3ccccc3Cl)nc3c2c(=O)n(C)c(=O)n3C)no1	0	0	0	0	0	0
CC1=C(C(=O)OCC2CCCO2)C(c2ccc(C)cc2)C2=C(CC(C)(C)CC2=O)N1 (stereo not given)	0	0	0	0	0	56
CCNC(=S)NC(=NCc1cccnc1)Nc1nc(C)cc(C)n1	-	-	19	-	-	-
O=C(O)c1ccc(N/N=C/c2ccc(-c3ccc(Cl)cc3Cl)o2)cc1	79.8	0	88.1	0	0	81.2
CCC(C(=O)NC1CCCC1)N(C(=O)Cn1nnc(-c2ccc(C)o2)n1)c1cnc2ccccc2c1 (stereo not given)	0	0	?	77.6	0	0
COc1ccccc1N1CCN(S(=O)(=O)c2c(C)[nH]c(C)c2C(=O)N2CCCCC2)CC1	-	-	23	-	-	-
NS(=O)(=O)c1ccc(CCNC(=O)CNC(=O)c2ccc(Oc3ccccc3)cc2)cc1	-	-	0	-	-	-
COc1cccc(CN2CCN(c3nc4nonc4nc3N3CCCCC3)CC2=O)c1	0	0	0	0	0	0
COC(=O)/C(C#N)=C/c1c(Oc2cc(C)cc(C)c2)nc2c(C)cccn2c1=O	0	0	0	0	0	0
O=c1cc2oc3cc(O)c(O)cc3c(-c3ccccc3[N+](=O)[O-])c-2cc1O	-	-	18	-	-	-
CC(=O)c1cccc(Nc2cc(C)nc3ccccc23)c1	0	0	0	0	0	0
Cc1cc(C)n2nc(C(=O)OCC(=O)N(C)CC(=O)Nc3ccccc3Cl)nc2n1	-	-	0	-	-	-
CCN1/C(=C2/SC(=S)N(NC(C)=O)C2=O)Sc2ccccc21	-	-	0	-	-	-
COc1cc2c(cc1OC)C1(CCCC1)C(N)=C2C#N	0	0	-	0	56.1	0
CCn1c(SCC(=O)c2cccs2)nnc1-c1cccs1	0	0	0	0	0	0
COc1ccccc1NC(=O)O/N=C(\N)c1ccccc1	0	0	?	0	0	0
SMILES	Runt-CBFb FRET	TbHK1 inh	RanGTP-Impb inh	14-3-3 Bad inh	Hck Nef HTS	Runt-SMMHC FRET
CCOC(=O)N1CCC(=NNC(=O)COc2cccc(C)c2)CC1	0	0	0	0	0	0
O=C(N/N=C/c1ccc(-c2cccc([N+](=O)[O-])c2)o1)c1cccs1	0	0	0	0	0	0
CC1(C)CC(=O)C=C(Nc2ccc(OCC(F)(F)C(F)F)cc2)C1	0	0	30.0	0	0	0
C=CCn1c(SCC(=O)c2[nH]c(C)c(C(=O)OCC)c2C)nc2scc(-c3ccc(OC)c(OC)c3)c2c1=O	0	0	0	82	0	0
O=C1COc2ccc(C(=O)/C=C/c3ccccc3)cc2N1	0	0	0	0	0	0
CN1/C(=C\C=C(/C#N)C(=O)Nc2ccccc2F)C(C)(C)c2ccccc21	0	0	122	0	0	58
CCOC(=O)C1(Cc2cccc(Cl)c2)CCCN(C(=O)CCSC)C1 (stereo not given)	-	-	0	-	-	-
CCN(CCNC(=O)C1CCN(S(=O)(=O)CC)CC1)c1ccccc1	0	0	0	0	0	0
CC(=O)Nc1ccc(C)c(NS(=O)(=O)c2cccc(C(F)(F)F)c2)c1	0	0	0	0	0	0
O=[N+]([O-])c1ccc(S(=O)(=O)NCC2COc3ccccc3O2)cc1 (stereo not given)	-	-	187	-	-	-
COc1cc(NC2=CC(=O)CC(C)(C)C2)cc(OC)c1	0	0	0	0	0	0
Cc1cc(C)c2c(c1)c(C)cc1nnc(SCC(=O)c3cccs3)n12	0	0	0	73	0	0
CCOc1cccc(/C(O)=C2/C(=O)C(=O)N(Cc3ccco3)C2c2ccncc2)c1 (stereo not given)	0	0	0	74	0	0
CCOc1ccccc1/C=C/c1nc2ccccc2[nH]c1=O	-	-	71	-	-	-
O=C(CSc1ncnc2c1oc1ccccc12)Nc1ccc2c(c1)OCCO2	-	0	0	0	0	-
Cc1ccc(-c2nc3cccnc3o2)cc1NC(=O)COc1ccc(C(C)(C)C)cc1	0	0	0	0	0	0
O=c1[nH]c2cc3c(cc2cc1CN(Cc1nnnn1CC1CCCO1)C1CCCCC1)OCO3 (stereo not given)	0	0	0	0	0	57.4
CC(=O)NCCN=C(C)c1sc2ccccc2c1O	0	0	54.1	0	0	0
Cc1ccc(CNC(=O)c2ccc3c(=O)[nH]c4c(C(=O)NCC5CCCO5)sc(=S)n4c3c2)cc1 (stereo not given)	-	0	0	0	57	0
CCOC(=O)c1c2ccc(OCC(=O)N/N=C/c3ccccc3C(F)(F)F)cc2n2ccccc12	0	0	-	0	0	0
CCCn1c2ccccc2c2cnn(CC(=O)NCCN(CC)CC)c(=O)c21	-	-	0	-	-	-
c1csc(CN2CCOCC2)c1	0	0	?	83	0	0
O=c1oc(Nc2cccc(Cl)c2)nc2ccccc12	0	0	0	0	0	0
Cc1noc(C)c1C(=O)Nc1sc(C)c(-c2ccccc2)c1C#N	0	0	110	0	0	0
CC(C)(C)C(=O)OC/C(N)=N/OC(=O)c1ccc(Cl)cc1	0	0	0	91	0	0
COc1ccc(C2c3ccc(O)cc3Oc3ncn(Cc4ccco4)c(=N)c32)cc1 (stereo not given)	97	0	0	0	0	0
CC(=O)OC[C@H]1O[C@@H](n2ncc(=O)[nH]c2=O)[C@H](OC(C)=O)[C@@H]1OC(C)=O	0	0	0	71	0	0
O=c1cc(CSc2nc3ccccc3c(=O)[nH]2)c2ccc(O)cc2o1	0	0	0	0	0	52
N#C/C(=C\c1c(Oc2ccc(Cl)cc2)nc2ccccn2c1=O)C(=O)NC1CCS(=O)(=O)C1 (stereo not given)	-	-	50.9	-	-	-
